Data set [1] is described as follows: Inhibition of Hedgehog pathway-dependent oxysterol-induced mouse C3 H10T1/2 cell differentiation assessed as alkaline phosphatase production after 72 hrs. It counts as functional, cell-based. The following applies: C3H 10T1/2, 72 h. Put shortly: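 Murine progenitor C3H10T1/2 cells were induced with oxysterol to differentiate into osteoblasts in culture, and Hh pathway inhibition was taken as the effect on this differentiation. The number of determinations is reported per value.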

A short description of data set [2]: Chemical stability in Bronsted and Lewis acid. It counts as physicochemical.
Data set [3] is described as follows: Oral bioavailability in CD1 mouse at 5 mg/kg by LC-MS/MS analysis. The following applies: in vivo. It counts as ADME, organism-based. The essentials:
(§1)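 Hydrochloride salt was dissolved in sterile water for injection containing 30% (w/w) 2-hydroxypropyl-β-cyclodextrin and given to CD-1 mice intravenously and orally. Plasma was sampled at selected time points, proteins were precipitated, and drug levels were quantified by LC-MS/MS.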

Data set [4] can be described thus: Elimination half life in CD1 mouse at 5 mg/kg, po by LC-MS/MS analysis. The following applies: in vivo, read-out: beta t1/2 (converted). It counts as ADME, organism-based. On the set-up: dose 5 mg/kg, route oral. Put shortly:
as §1

The test system of a further data set is Mus musculus. Nature of the data set: Volume of distribution in CD1 mouse at 5 mg/kg, po by LC-MS/MS analysis. It counts as ADME, organism-based. Further details: dose 5 mg/kg, route oral. The following applies: in vivo. The essentials:
as §1

A short description of data set [5]: Chemical stability in simulated gastric fluid after 60 mins. It counts as physicochemical. The following applies: read-out: Stability. The essentials: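 Test material incubated in simulated gastric fluid for 60 min; read-out is the percentage of parent compound remaining.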

Take `CC(=O)N1C[C@@H](C)C[C@H]2O[C@]3(CC[C@@H]4C(=C(C)C3)C[C@H]3[C@H]4CCC4=CC(=O)CC[C@@]43C)[C@H](C)[C@@H]21`: the EC50 in data set [1] stood at 120 nM. In the case of `CC1=C2C[C@H]3[C@@H](CCC4=CC(=O)CC[C@@]43C)[C@@H]2CC[C@@]2(C1)O[C@@H]1C[C@H](C)CN(CCOCCO)[C@H]1[C@H]2C`, the EC50 in data set [1] was greater than 1000 nM.

As for `C[C@H]1C[C@H]2O[C@]3(CC[C@H]4[C@@H]5CC=C6C[C@@H](O)CC[C@]6(C)[C@H]5C[C@@]45C[C@]53C)[C@H](C)[C@@H]2N(C(=O)OCC2c3ccccc3-c3ccccc32)C1`, in data set [2], the Stability result is recorded as “Stable”. `CC1=C2C[C@H]3[C@@H](CCC4=CC(=O)CC[C@@]43C)[C@@H]2CC[C@@]2(C1)O[C@@H]1C[C@H](C)CN[C@H]1[C@H]2C.Cl` displayed a bioavailability in data set [3] of 80%. Moreover, the half-life in data set [4] was 3.2 h. In addition, in the data set with Mus musculus, the Vd amounted to 18 L/kg.

Regarding `CC1=C2C[C@H]3[C@@H](CC=C4C[C@@H](O)CC[C@@]43C)[C@@H]2CC[C@]12O[C@@H]1C[C@H](C)CN[C@H]1[C@H]2C` [CYCLOPAMINE], in data set [1], the EC50 is 170 nM. Also, the remaining at 1 h in data set [5] is 60%. Turning to `CC1=C2C[C@H]3[C@@H](CCC4=CC(=O)CC[C@@]43C)[C@@H]2CC[C@@]2(C1)O[C@@H]1C[C@H](C)CN(C)[C@H]1[C@H]2C`, the EC50 in data set [1] came out at 400 nM. In the case of `C[C@@H]1CN[C@H]2[C@@H](C)[C@@]3(CC[C@H]4[C@@H]5CC=C6C[C@@H](O)CC[C@]6(C)[C@H]5C[C@@]45C[C@]53C)O[C@@H]2C1` [CYCLOPROPYL CYCLOPAMINE], the Stability entry in data set [2] is “Stable”. In addition, the EC50 in data set [1] is greater than 2000 nM. For the compound `CC1=C2C[C@H]3[C@@H](CCC4=CC(=O)CC[C@@]43C)[C@@H]2CC[C@@]2(C1)O[C@@H]1C[C@H](C)CN(Cc3ccccc3)[C@H]1[C@H]2C`, the EC50 in data set [1] was greater than 2000 nM. With `CC1=C2C[C@H]3[C@@H](CCC4=CC(=O)CC[C@@]43C)[C@@H]2CC[C@@]2(C1)O[C@@H]1C[C@H](C)CN(CCNC(=O)CCCCCNC(=O)CCc3ccccc3)[C@H]1[C@H]2C`, the EC50 in data set [1] was 10 nM. As to `COCCOCCN1C[C@@H](C)C[C@H]2O[C@]3(CC[C@@H]4C(=C(C)C3)C[C@H]3[C@H]4CCC4=CC(=O)CC[C@@]43C)[C@H](C)[C@@H]21`, the EC50 in data set [1] is 400 nM.

In the case of `CC1=C2C[C@H]3[C@@H](CCC4=CC(=O)CC[C@@]43C)[C@@H]2CC[C@@]2(C1)O[C@@H]1C[C@H](C)CN[C@H]1[C@H]2C`, the EC50 in data set [1] stood at 200 nM. Besides, in data set [5], the remaining at 1 h was 98%. Regarding `CC1=C2C[C@H]3[C@@H](CCC4=CC(=O)CC[C@@]43C)[C@@H]2CC[C@@]2(C1)O[C@@H]1C[C@H](C)CN(CCCl)[C@H]1[C@H]2C`, the EC50 in data set [1] is greater than 2500 nM.

With `CC1=C2C[C@H]3[C@@H](CCC4=CC(=O)CC[C@@]43C)[C@@H]2CC[C@@]2(C1)O[C@@H]1C[C@H](C)CN(CCNC(=O)CCc3ccccc3)[C@H]1[C@H]2C`, the EC50 in data set [1] came out at 20 nM. `CC1=C2C[C@H]3[C@@H](CCC4=CC(=O)CC[C@@]43C)[C@@H]2CC[C@@]2(C1)O[C@@H]1C[C@H](C)CN(O)[C@H]1[C@H]2C`: the half-maximal effective concentration (EC50) in data set [1] worked out at 800 nM. With `CC1=C2C[C@H]3[C@@H](CC=C4C[C@@H](O)CC[C@@]43C)[C@@H]2CC[C@@]2(C1)O[C@@H]1C[C@H](C)CN[C@H]1[C@H]2C`, the EC50 in data set [1] is greater than 2500 nM.

By EC50 is commonly meant the concentration giving half of the maximal effect. As usually defined, the bioavailability is the share of a dose that reaches the circulation, judged against a reference dose that is usually intravenous. Lower therefore signals little systemic uptake.

The values are drawn from ChEMBL document CHEMBL1142521 (J Med Chem, 2008).
